Where two headings read alike, the source gives them in different places.
How the values were obtained:
[1] = test system: laryngeal carcinoma cell line (Hep-2); experiment: MTT-based cytotoxicity assay, Hep-2; assay type: cell-based, human; conditions: read-out: Anticancer (IC50) Hep-2
In short: (§1)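 Cells seeded at 10 000/well in medium with 5% FBS and held 48 h at 37 °C, 5% CO₂, 100% humidity. Test compound at various concentrations added for 48 h under the same conditions, in triplicate, with compound-free medium as control. MTT (5 mg ml⁻¹ solution) added for 4 h at 37 °C, formazan dissolved in DMSO, A570 read. % inhibition = 100 − A(sample)/A(control) × 100.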

[2] = test system: human skin cancer cell line (A375); experiment: MTT-based cytotoxicity assay, A375; assay type: cell-based
In short: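 Cells seeded at 10 000/well in medium with 5% FBS, grown 48 h at 37 °C, 5% CO₂, then exposed to test compound at various concentrations (up to 100 μM) for 48 h, in triplicate; medium alone as control. MTT solution (5 mg ml⁻¹) added for 4 h at 37 °C, formazan dissolved in DMSO, absorbance read at 570 nm; inhibition % = 100 − (A sample/A control × 100).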

[3] = test system: hepatocellular carcinoma cell line (HepG2); experiment: MTT-based cytotoxicity assay, HepG2; assay type: cell-based, human; conditions: read-out: Anticancer (IC50) HepG2
In short: as §1

[4] = test system: breast cancer cell line (MCF-7); experiment: MTT-based cytotoxicity assay, MCF-7; assay type: cell-based, human; conditions: read-out: Anticancer (IC50) MCF-7
In short: as §1

[5] = test system: non-cancerous normal cell (Vero); experiment: MTT-based cytotoxicity assay, normal Vero cell; conditions: for Cytotoxicity to non-cancerous cells (in words): cell viability assay up to 100 μM, Fig. 3
In short: as §1

[6] = Homo sapiens, A-375, 48 h, read-out: Anticancer (IC50) A375, MTT, 48 hours, average of three independent experiments
[7] = MTT, 48 hours, average of three independent experiments

Molecule	IC50 ([1]; Homo sapiens, HEp-2, 48 h) [µM]	IC50 [2, 6] [µM]	IC50 ([3]; Homo sapiens, HepG2, 48 h) [µM]	IC50 ([4]; Homo sapiens, MCF7, 48 h) [µM]	Cytotoxicity to non-cancerous cells (in words) [5]	IC50 [1, 7] [µM]	IC50 ([2]; read-out: Anticancer (IC50) A375, MTT, 48 hours, average of three independent experiments) [µM]	IC50 [3, 7] [µM]	IC50 ([5]; read-out: Anticancer (IC50) Vero, MTT, 48 hours, non-cancerous normal cell, average of three independent experiments) [µM]	IC50 [4, 7] [µM]
CN(C)c1ccc(-c2nc3cnccn3c2NC(C)(C)C)cc1 [10h, N-(tert-Butyl)-2-(4-(dimethylamino)phenyl)imidazo[1,2-a]pyrazin-3-amine]	45 ± 0.5	30 ± 2.84	34 ± 5.5	50 ± 6.41						
CC(C)(C)Nc1c(-c2ccc([N+](=O)[O-])cc2)nc2cnccn12 [10a, N-(tert-Butyl)-2-(4-nitrophenyl)imidazo[1,2-a]pyrazin-3-amine]	50 ± 3.42	36 ± 3.1	40 ± 2.52	> 100						
COc1cccc2c1C(=O)c1c(O)c3c(c(O)c1C2=O)C[C@@](O)(C(=O)CO)C[C@@H]3O[C@H]1C[C@H](N)[C@H](O)[C@H](C)O1 [Doxorubicin, reference compound]	10 ± 0.5	5.16	1.5 ± 0.09	0.85 ± 0.02						
CN(C)c1ccc(-c2nc3ccccn3c2N)cc1 [12j, 2-(4-(Dimethylamino)phenyl)imidazo[1,2-a]pyridin-3-amine]	45 ± 5	25 ± 1.4	35 ± 4.8	30 ± 5						
CC(C)(C)Nc1c(-c2ccccc2N)nc2ccccn12 [12f, 2-(2-Aminophenyl)-N-(tert-butyl)imidazo[1,2-a]pyridin-3-amine]	28 ± 5	28 ± 1.5	32 ± 0.1	24 ± 5.8						
Nc1ccccc1-c1nc2ccccn2c1N [12h, 2-(2-Aminophenyl)imidazo[1,2-a]pyridin-3-amine]	44 ± 1.4	55 ± 1.5	54 ± 1.5	61 ± 2.4						
CN(C)c1ccc(-c2nc3ccccn3c2NC(C)(C)C)cc1 [12i, N-(tert-Butyl)-2-(4-(dimethylamino)phenyl)imidazo[1,2-a]pyridin-3-amine]	20 ± 2.7	12 ± 0.7	19 ± 1.3	17 ± 0.92	non-toxic to non-cancerous cells					
Nc1c(-c2ccc([N+](=O)[O-])cc2)nc2ccccn12 [12c, 2-(4-Nitrophenyl)imidazo[1,2-a]pyridin-3-amine]	35 ± 2.4	50 ± 1.8	48 ± 4.8	> 100						
CC(C)(C)Nc1c(-c2ccccc2[N+](=O)[O-])nc2ccccn12 [12e, N-(tert-Butyl)-2-(2-nitrophenyl)imidazo[1,2-a]pyridin-3-amine]	55 ± 0.4	> 100	62 ± 4.8	> 100						
Nc1ccccc1-c1nc2cnccn2c1N [10g, 2-(2-Aminophenyl)imidazo[1,2-a]pyrazin-3-amine]	22 ± 2.15	20 ± 5.8	25 ± 4.54	30 ± 1.24						
2-(2-Nitrophenyl)imidazo[1,2-a]pyrazin-3-amine [10l]						64 ± 2.45	27 ± 5	32 ± 4.64	67 ± 4.54	80 ± 4.53
Nc1ccccc1-c1nc2cnccn2c1NC1CCCCC1 [10m, 2-(2-Aminophenyl)-N-cyclohexylimidazo[1,2-a]pyrazin-3-amine]	28 ± 4.28	23 ± 1.5	20 ± 2.15	44 ± 2.68						
O=[N+]([O-])c1ccc(-c2nc3ccccn3c2NC2CCCCC2)cc1 [12k, N-Cyclohexyl-2-(4-nitrophenyl)imidazo[1,2-a]pyridin-3-amine]	30 ± 8	41 ± 5	40 ± 1.5	52 ± 0.8						
Nc1c(-c2ccc([N+](=O)[O-])cc2)nc2cnccn12 [10c, 2-(4-Nitrophenyl)imidazo[1,2-a]pyrazin-3-amine]	45 ± 1.6	24 ± 2.48	30 ± 1.43	40 ± 3.8						
CN(C)c1ccc(-c2nc3cnccn3c2N)cc1 [10i, 2-(4-(Dimethylamino)phenyl)imidazo[1,2-a]pyrazin-3-amine]	28 ± 3.1	16 ± 1.2	26 ± 0.9	17 ± 0.52	non-toxic to non-cancerous cells					
Nc1ccc(-c2nc3ccccn3c2N)cc1 [12d, 2-(4-Aminophenyl)imidazo[1,2-a]pyridin-3-amine]	20 ± 5.8	38 ± 2.4	35 ± 2.5	50 ± 1.82						
CC(C)(C)Nc1c(-c2ccccc2[N+](=O)[O-])nc2cnccn12 [10e, N-(tert-Butyl)-2-(2-nitrophenyl)imidazo[1,2-a]pyrazin-3-amine]	80 ± 1.37	34 ± 3.2	40 ± 2.52	100 ± 8.64						
CC(C)(C)Nc1c(-c2ccc(N)cc2)nc2ccccn12 [12b, 2-(4-Aminophenyl)-N-(tert-butyl)imidazo[1,2-a]pyridin-3-amine]	11 ± 0.8	11 ± 0.07	13 ± 1.2	11 ± 0.5	non-toxic to non-cancerous cells					
CC(C)(C)Nc1c(-c2ccc(N)cc2)nc2cnccn12 [10b, 2-(4-Aminophenyl)-N-(tert-butyl)imidazo[1,2-a]pyrazin-3-amine]	20 ± 1.64	16 ± 0.96	18 ± 1.32	21 ± 1.64	non-toxic to non-cancerous cells					
Nc1ccc(-c2nc3ccccn3c2NC2CCCCC2)cc1 [12l, 2-(4-Aminophenyl)-N-cyclohexylimidazo[1,2-a]pyridin-3-amine]	20 ± 5.2	30 ± 0.1	25 ± 0.2	35 ± 1.5						
O=[N+]([O-])c1ccc(-c2nc3cnccn3c2NC2CCCCC2)cc1 [10j, N-Cyclohexyl-2-(4-nitrophenyl)imidazo[1,2-a]pyrazin-3-amine]	44 ± 6.4	25 ± 5.41	40 ± 1.4	24 ± 0.15						
CC(C)(C)Nc1c(-c2ccccc2N)nc2cnccn12 [10f, 2-(2-Aminophenyl)-N-(tert-Butyl)imidazo[1,2-a]pyrazin-3-amine]	25 ± 5.2	20 ± 1.57	20 ± 4.64	26 ± 2.38						
Nc1c(-c2ccccc2[N+](=O)[O-])nc2ccccn12 [12g, 2-(2-Nitrophenyl)imidazo[1,2-a]pyridin-3-amine]	50 ± 5.2	62 ± 2.4	> 100	> 100						
Nc1ccc(-c2nc3cnccn3c2NC2CCCCC2)cc1 [10k, 2-(4-Aminophenyl)-N-cyclohexylimidazo[1,2-a]pyrazin-3-amine]	34 ± 4.56	30 ± 1.5	28 ± 2.48	65 ± 2.41						
CC(C)(C)Nc1c(-c2ccc([N+](=O)[O-])cc2)nc2ccccn12 [12a, N-(tert-Butyl)-2-(4-nitrophenyl)imidazo[1,2-a]pyridin-3-amine]	32 ± 5.5	45 ± 2.5	30 ± 2.5	55 ± 5.25						
Nc1ccc(-c2nc3cnccn3c2N)cc1 [10d, 2-(4-Aminophenyl)imidazo[1,2-a]pyrazin-3-amine]	38 ± 2.2	25 ± 1.45	34 ± 2.64	30 ± 3.32						

Source: paper PMC10718296 (RSC Advances, 2023)
